Screening data from PubChem BioAssay.
Compounds with a hit are over-represented: about 2.7% of the library has one in this group of screens.
PLK1 PBD inh: blocks phosphopeptide binding to human Plk1 polo box domain; Plk1 PBD phosphopeptide binding, fluorescence polarization; inhibition, %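 (tested at about 20 µM)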; actives 0.13% (n = 97,000); in the data active means inhibition above about 34%, passing the limit was not always enough
LYP inh 2: LYP (human) phosphatase inhibition. actives 0.21% (n = 96,000). recombinant LYP catalytic domain, DiFMUP fluorescence. Q9Y2R2. inhibition, % at 2 µM;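 active means inhibition at 2 µM at or above a set limit, the screen mean plus 3 SD, cut at about 24% in these data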;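 further: 0% = DMSO with enzyme and 100% = enzyme fully blocked by orthovanadate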
Target sequence (Q9Y2R2 whole entry, looked up, the tested form may be a part): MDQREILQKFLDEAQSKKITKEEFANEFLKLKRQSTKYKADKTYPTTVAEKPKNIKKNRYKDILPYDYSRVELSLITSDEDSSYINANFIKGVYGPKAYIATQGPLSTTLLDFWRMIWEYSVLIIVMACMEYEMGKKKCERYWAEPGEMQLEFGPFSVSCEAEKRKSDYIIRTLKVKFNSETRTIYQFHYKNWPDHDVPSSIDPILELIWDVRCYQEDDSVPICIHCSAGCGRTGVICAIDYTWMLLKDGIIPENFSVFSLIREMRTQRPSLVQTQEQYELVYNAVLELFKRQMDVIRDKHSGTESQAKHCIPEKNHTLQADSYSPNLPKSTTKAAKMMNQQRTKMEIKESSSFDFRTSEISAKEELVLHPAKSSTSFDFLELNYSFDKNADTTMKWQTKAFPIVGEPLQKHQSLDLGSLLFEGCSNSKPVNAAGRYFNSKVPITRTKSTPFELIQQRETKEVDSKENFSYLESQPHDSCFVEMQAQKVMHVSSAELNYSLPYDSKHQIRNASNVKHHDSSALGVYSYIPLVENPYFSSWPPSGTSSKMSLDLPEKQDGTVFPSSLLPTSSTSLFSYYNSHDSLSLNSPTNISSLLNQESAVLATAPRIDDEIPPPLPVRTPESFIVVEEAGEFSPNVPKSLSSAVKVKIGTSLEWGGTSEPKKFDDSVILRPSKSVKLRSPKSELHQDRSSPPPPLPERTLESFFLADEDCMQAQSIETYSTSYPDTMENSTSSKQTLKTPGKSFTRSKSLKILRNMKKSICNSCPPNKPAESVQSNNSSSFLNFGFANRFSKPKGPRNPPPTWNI
hDAT+cocaine: changed human dopamine transporter uptake under cocaine IC80; Q01959; LLC-PK1 hDAT cells, [14C]-dopamine uptake with cocaine IC80; actives deviate in either direction; B-score at 10 µM; actives 1.3% (n = 110,000); AID 449768;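 active means Z score or B-score, a plate-position-corrected score, falls beyond the plate's 99.7% confidence bounds, in either direction; inactive means both scores lie inside the 99.7% bounds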;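 further: scored against the spread of the other compound wells on the same plate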
LYP act: increases human PTPN22 phosphatase activity. Q9Y2R2. recombinant LYP, DiFMUP fluorescence; 0 = plate median, 100 = signal doubled. activation, % at 2 µM. actives 0.11% (n = 96,000);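 active means activation at 2 µM above a set limit, the mean plus 5 SD, cut at about 37% in these data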
Rev-RRE block: inhibitors of HIV-1 Rev-RRE RNA interaction; P05866; Rev peptide-RRE RNA binding, FRET; inhibition, % at 8 µM; actives 0.79% (n = 97,000); AID 704;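 active means inhibition above the screen-wide mean plus 3 SD, cut at about 35% in these data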;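 further: 0% = median DMSO wells and 100% = median Neomycin B control wells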
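Assay system: Labelled RRE RNA duplex and labelled Rev peptide | Times: 5 min preincubation and 15 min binding, 25 °C | Detection: FRET, ex 480 nm, em 540 and 671 nm | Evaluation: % inhibition of FRET ratio versus controls | Benchmarks: DMSO wells as 0% and neomycin B wells as 100% inhibition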
PLK1 inh: blocks human PLK1 kinase activity; inhibition, % at 10 µM; recombinant PLK1 kinase, TR-FRET peptide phosphorylation; actives 0.53% (n = 97,000); AID 619; P53350;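 active means inhibition of 50% or more in the single-concentration screen; inactive means inhibition below 50%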;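 further: 0% = DMSO max control and 100% = H-89 dihydrochloride min control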
Active calls of the source: *; x = not tested or not shown; [ ] = dose if it differs, or a comment.

SMILES | PLK1 PBD inh | LYP inh 2 | hDAT+cocaine | LYP act | Rev-RRE block | PLK1 inh
CN(C)c1ccc(C(=O)c2ccccc2)cc1 | 6 | 4 | 0.93 | -4 | 0 | -9
Clc1cccc(Cl)c1/C=N\Nc1nccs1 | -8 | 8 | 1.6 | -4 | -3 | -4
CCOC(=O)c1sc2nc(CC(=O)OC)nc(NCC(=O)OC)c2c1C | -11 | 3 | 2.1 | -2 | 2 | 9
O=C(c1cc2ccccc2cc1OCC(O)CN1CCCCC1)N1CCCCC1 (stereo not given) | 8 | x | 1.4 | x | -4 | 66*
CCCCOC(=O)n1c(SCC(=O)N(CC)CC)nc2ccccc21 | -5 | 2 | 3.9* | -5 | 4 | -9
CC(C)(C)n1nnnc1CN(Cc1ccco1)Cc1cc2cc3c(cc2[nH]c1=O)OCO3 | 8 | 2 | 1.5* | 1 | 29 | -9
COc1ccc(C2C(C#N)=C(N)N(c3sc4c(c3C#N)CCCC4)C3=C2C(=O)CC(C)(C)C3)cc1 (stereo not given) | -6 | 1 | 0.25 | -2 | 8 | -2
Fc1ccc(-c2nc3ccncc3[nH]2)cc1 | -12 | -2 | 0.28 | 5 | 8 | 65*
CC1(C)Cc2c(C#N)c(OCC(=O)c3ccc(Cl)cc3)nc(-c3ccco3)c2CO1 | -2 | -2 | -2.4* | -2 | 9 | -13
Cc1ccccc1NC(=O)c1ccc(CN2CCC(Cc3ccccc3)CC2)cc1 | -9 | -6 | -3.7* | 10 | 8 | -11
COc1ccccc1NC(=O)N(Cc1ccccc1)C1=NCC(C)S1 (stereo not given) | -5 | -10 | -3.7* | 10 | 15 | -7
O=C(c1ccc(Cl)cc1)c1oc2ccccc2c1CS(=O)(=O)c1ccccc1 | 8 | 5 | -0.41 | -1 | 9 | -4
O=C(CNC(=O)c1cccs1)c1ccc(F)cc1 | -17 | 5 | -0.011 | -3 | 6 | -17
CC(=O)OCCNc1cc(N2CCN(C)CC2)c2noc3c2c1C(=O)c1ccccc1-3 | x | x | 0.74 | x | x | x
O=C(O[C@H]1[C@H](Oc2ccccc2COC(=O)C2(O)C=CCCC2=O)O[C@H](CO)[C@@H](O)[C@@H]1O)c1ccccc1 (stereo not given in full) | x | x | -0.028 | x | x | x
CN1C(=O)NC(NC(=O)c2cccs2)(C(F)(F)F)C1=O (stereo not given) | 4 | -12 | -0.48 | 11 | 2 | 5
COc1ccc(NC(=O)CSc2nc(N)c(C#N)cc2C#N)cc1 | 0 | -1 | 0.23 | -1 | 19 | 62*
Cc1ccc(/C=c2\sc3nc(-c4ccccc4Br)nn3c2=O)o1 | -5 | 4 | x | -1 | 2 | -2
CCOc1ccc(C2=C/C(=C/c3cccnc3)C(=O)O2)cc1 | -27 | 12 | 0.61 | -7 | 111*[fluorescence artefact?] | -22
CCC(C)c1ccc(NC(=O)C2CCCN(c3ncccn3)C2)cc1 (stereo not given) | 6 | 5 | 1.1 | -6 | 8 | -9
N#C/C(=C/c1ccc(Sc2nc3ccccc3[nH]2)o1)c1cccc(F)c1 | -30 | -2 | 0.99 | 2 | 16 | 0
CC(NC(=O)Nc1cccc([N+](=O)[O-])c1)(C(F)(F)F)C(F)(F)F | 16 | -8 | -3* | 13 | 14 | -6
Cc1nc2cc(NC(=O)COc3ccc(C#N)cc3)ccc2n1-c1ccccc1 | -7 | -1 | -7.9* | 1 | 5 | -18
COc1ccccc1NC(=O)CSc1nnc(Cc2ccccc2)o1 | 4 | 1 | 0.41 | -1 | 2 | -8
CCOC(=O)c1sc2nc(CC(=O)OC)nc(NCc3ccco3)c2c1C | 20 | 0 | 1.3 | 3 | 39* | -8
SMILES | PLK1 PBD inh | LYP inh 2 | hDAT+cocaine | LYP act | Rev-RRE block | PLK1 inh
Cc1ccc(-c2nc(C3CCCN(S(=O)(=O)c4ccc(C(C)(C)C)cc4)C3)no2)cc1 (stereo not given) | 10 | -3 | 0.33 | 1 | 11 | -13
Cc1ccc(NC(=O)CSc2nnc(COc3ccc(C#N)cc3)n2-c2ccccc2)cc1C | 0 | -1 | 1.1 | 1 | 8 | -13
O=C1c2ccccc2C(Nc2ccc3c(c2)OCCO3)N1Cc1ccc2c(c1)OCO2 (stereo not given) | 24 | -14 | 0.32 | 13 | -4 | -12
O=Nc1c(O)n(Cc2ccc(Cl)c(Cl)c2)c2ccccc12 | -2 | -2 | -0.091 | 6 | 21 | 3
COc1cc2c(cc1NS(=O)(=O)N1CCCCC1)oc1ccccc12 | -7 | 6 | 0.56 | -5 | 19 | -2
Cc1nc2ccc(Br)cn2c(=O)c1Cl | -7 | -7 | -0.36 | 4 | 5 | 4
N#Cc1cc(C#N)c(N2CCN(c3ccccn3)CC2)nc1N | -55 | 5 | -0.96 | -1 | 2 | -5
Cc1ccc(S(=O)(=O)c2c(COC(=O)c3ccc(Cl)cc3)c(-c3ccccc3)nn2C)cc1 | -3 | 7 | -1.2 | -8 | 73* | 1
CC(C)(C)C(=O)c1sc(Nc2ccccc2)nc1N | -1 | 1 | 1.3* | -2 | 1 | -10
CCOC(=O)C1C2C=CC(CC2)N1c1ccccc1 (stereo not given) | x | x | -0.47 | x | x | x
C[N+](C)(C)C(Cc1c[nH]c2ccccc12)C(=O)[O-] (stereo not given) | x | x | 0.3 | x | x | x
Cc1cccc(-c2nc(CS(=O)CC(=O)N3CCN(C)CC3)c(C)o2)c1 (stereo not given) | -4 | x | 1.2 | x | 7 | 57*
CC(C)(C)C(=O)Nc1cccc(-c2nnc(-c3cccc(NC(=O)C(C)(C)C)c3)o2)c1 | -16 | -6 | 0.56 | 6 | 4 | -10
Cc1cccc(S(=O)(=O)c2c(N)n(/N=C/c3ccco3)c3nc4ccccc4nc23)c1 | -1 | 6 | 0.045 | -7 | 17 | -3
COc1ccc(CCNC(=O)c2cccnc2)cc1OC | -9 | -2 | 0.099 | -1 | 4 | -4
CCOc1ccc(S(=O)(=O)N2c3ccccc3CC2C)cc1 (stereo not given) | -7 | 5 | -2.7* | -4 | 10 | -13
CCCCn1cc(C(=O)c2cc(Br)ccc2O)cc(C#N)c1=O | 0 | -2 | 0.52 | 5 | 7 | -9
Nc1ccc(S(=O)(=O)c2ccc(Cl)cc2)cc1 | 7 | -5 | -3.1* | 7 | 8 | -12
COc1ccc(NC(=O)CSc2ccc3c4c(cccc24)C(=O)c2ccccc2-3)cc1 | -21 | 26* | -0.61 | -22 | 125*[fluorescence artefact?] | -16
CC1Cc2ccccc2N1C(=O)CSc1nc2c(c(=O)n(C)c(=O)n2C)n1Cc1ccc(F)cc1 (stereo not given) | 9 | 4 | -6.9* | -5 | 11 | -13
COc1ccc(S(=O)(=O)C(C#N)c2nc3ccccc3nc2N2CCCC(C)C2)cc1 (stereo not given) | -32 | 2 | 0.26 | -6 | 38* | -15
COc1ccc2cc3cc(C(=O)N4CCN(Cc5ccc6c(c5)OCO6)CC4)oc3nc2c1 | 0 | 26* | 0.99 | -27 | 6 | -15
Oc1cccc(O)c1O | x | x | 0.15 | x | x | x
COc1ccc(-n2c(NC(=O)c3ccco3)c(C#N)c3nc4ccccc4nc32)cc1 | 12 | -1 | -0.14 | 1 | 37* | -7
